From ChEMBL document CHEMBL5712076, “A TGFβ-PRMT5-MEP50 axis regulates cancer cell invasion through histone H3 and H4 arginine methylation coupled transcriptional activation and repression” (Oncogene, 2017)
Active and inactive are the calls of the source. The rule behind the calls is not given here.

Columns and labels:
[1] = molecular target: Protein arginine N-methyltransferase 5 (Homo sapiens) (UniProt O14744); test: Inhibition of PRMT5 in TGFbeta1-stimulated human HS578T cells assessed as decrease in H4R3me2s protein expression at 500 nM for 4 days by immunoblot analysis; type: cell-based; settings: Hs-578T, time 4.0 day
How it was run: (§1)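 Immunoblots of A549 or HS578T cells given or not given 10 nM TGFβ1 for 2 days and 500 nM inhibitor for 4 days. Probes were histone methylarginine marks and EMT-related proteins.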

[2] = molecular target: Protein arginine N-methyltransferase 5 (Homo sapiens) (UniProt O14744); test: Inhibition of PRMT5 in TGFbeta1-stimulated human HS578T cells assessed as decrease in H3R2me2s protein expression at 500 nM for 4 days by immunoblot analysis; type: cell-based; settings: Hs-578T, time 4.0 day; how it was run: as §1
[3] = molecular target: Protein arginine N-methyltransferase 5 (Homo sapiens) (UniProt O14744); test: Inhibition of PRMT5 in TGFbeta1-stimulated human HS578T cells assessed as decrease in H3R2me1 protein expression at 500 nM for 4 days by immunoblot analysis; type: cell-based; settings: Hs-578T, time 4.0 day; how it was run: as §1
[4] = molecular target: Protein arginine N-methyltransferase 5 (Homo sapiens) (UniProt O14744); test: Inhibition of PRMT5 in TGFbeta1-stimulated human A549 cells assessed as increase in snail protein expression at 500 nM for 4 days by immunoblot analysis; type: cell-based; settings: time 4.0 day; how it was run: as §1
[5] = molecular target: Protein arginine N-methyltransferase 5 (Homo sapiens) (UniProt O14744); test: Inhibition of PRMT5 in TGFbeta1-stimulated human A549 cells assessed as increase in vimentin protein expression at 500 nM for 4 days by immunoblot analysis; type: cell-based; settings: time 4.0 day; how it was run: as §1
[6] = molecular target: Protein arginine N-methyltransferase 5 (Homo sapiens) (UniProt O14744); test: Inhibition of PRMT5 in TGFbeta1-stimulated human A549 cells assessed as decrease in decrease in E-cadherin protein expression at 500 nM for 4 days by immunoblot analysis; type: cell-based; settings: time 4.0 day; how it was run: as §1
[7] = molecular target: Protein arginine N-methyltransferase 5 (Homo sapiens) (UniProt O14744); test: Inhibition of PRMT5 in TGFbeta1-stimulated human A549 cells assessed as decrease in H4R3me2s protein expression at 500 nM for 4 days by immunoblot analysis; type: cell-based; settings: time 4.0 day; how it was run: as §1
[8] = molecular target: Protein arginine N-methyltransferase 5 (Homo sapiens) (UniProt O14744); test: Inhibition of PRMT5 in TGFbeta1-stimulated human A549 cells assessed as decrease in H3R2me2s protein expression at 500 nM for 4 days by immunoblot analysis; type: cell-based; settings: time 4.0 day; how it was run: as §1
[9] = molecular target: Protein arginine N-methyltransferase 5 (Homo sapiens) (UniProt O14744); test: Inhibition of PRMT5 in TGFbeta1-stimulated human A549 cells assessed as decrease in H3R2me1 protein expression at 500 nM for 4 days by immunoblot analysis; type: cell-based; settings: time 4.0 day; how it was run: as §1
[10] = test system: A549; test: Anticancer activity against human A549 cells assessed as decrease in cell invasion at 500 nM for 4 days by crystal violet staining based matrigel assay; type: functional; settings: time 4.0 day
How it was run: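 A549 cells were exposed to 500 nM for 0 or 4 days, then run in a Matrigel invasion assay through 8 μm porous polycarbonate membranes. Crystal violet-stained invaded cells on the underside were imaged by phase-contrast at 20X and quantified. Three independent experiments, mean ± S.E.M., one-way ANOVA.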

[11] = molecular target: Protein arginine N-methyltransferase 5 (Homo sapiens) (UniProt O14744); test: Inhibition of PRMT5 in human A549 cells assessed as decrease in SmD3 methylation at 0.01 to 5 uM for 4 days by immunoblot analysis; type: cell-based; settings: dose 0.01-5 µM, time 4.0 day
How it was run: (§2)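 A549 cells were exposed to 0, 10 nM, 100 nM, 500 nM, 1 μM or 5 μM for 4 days. Lysates were blotted for SYM10 (methylated SmD3) and GAPDH. Extracted histones were blotted for H4R3me2s and H3, with DB71 staining of the histones.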

[12] = molecular target: Protein arginine N-methyltransferase 5 (Homo sapiens) (UniProt O14744); test: Inhibition of PRMT5 in human A549 cells assessed as decrease in histone […] methylation at 0.01 to 5 uM for 4 days by immunoblot analysis; type: cell-based; settings: dose 0.01-5 µM, time 4.0 day; how it was run: as §2
[13] = test system: A549; test: Cytotoxicity against human A549 cells assessed as decrease in cell viability at 500 nM for 4 days by microscopic analysis; type: functional, cell-based; settings: time 4.0 day
[14] = test system: IMR-90; test: Cytotoxicity against human IMR-90 cells assessed as effect on cell viability at 500 nM for 4 days by microscopic analysis; type: toxicity, cell-based; settings: imr-90, 96 h, 0.5 µM, time 4 day
[15] = molecular target: Protein arginine N-methyltransferase 5 (Homo sapiens) (UniProt O14744); test: Inhibition of PRMT5 in human IMR-90 cells assessed as effect on SmD3 methylation for 4 days by immunoblot analysis; type: cell-based; settings: time 4.0 day
[16] = molecular target: Protein arginine N-methyltransferase 5 (Homo sapiens) (UniProt O14744); test: Inhibition of PRMT5 in human IMR-90 cells assessed as effect on histone […] methylation for 4 days by immunoblot analysis; type: cell-based; settings: time 4.0 day
[17] = test system: A549; test: Anticancer activity in human A549 cells assessed as TGFbeta1-induced cell morphology change for 4 days by microscopic analysis; type: functional, cell-based; settings: dose 500.0 nM, time 4.0 day
How it was run: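 A549 cells were given or not given 500 nM for 4 days and 10 nM TGFβ1 for 2 days. Cell morphology was imaged by microscopy, with inserts at higher magnification.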

[18] = test system: A549; test: Anticancer activity against human A549 cells assessed as decrease in TGFbeta1-induced cell invasion at 500 nM for 4 days by crystal violet staining based matrigel assay; type: functional; settings: time 4.0 day
How it was run: (§3)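 Matrigel invasion through 8 μm pores in A549, SK-MES-1 or HS578T cells, with or without 500 nM inhibitor for 4 days and with or without 10 nM TGFβ1 for 2 days. Invaded cells on the membrane underside were stained with crystal violet, imaged by phase-contrast at 20X and counted. Mean ± S.E.M. of three independent experiments; one-way ANOVA.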

[19] = test system: NCI-H460; test: Anticancer activity against human NCI-H460 cells assessed as decrease in TGFbeta1-induced cell invasion at 500 nM for 4 days by crystal violet staining based matrigel assay; type: functional; settings: time 4.0 day
[20] = test system: SK-MES-1; test: Anticancer activity against human SK-MES-1 cells assessed as decrease in TGFbeta1-induced cell invasion at 500 nM for 4 days by crystal violet staining based matrigel assay; type: functional; settings: time 4.0 day; how it was run: as §3
[21] = test system: NCI-H1339; test: Anticancer activity against human NCI-H1339 cells assessed as decrease in TGFbeta1-induced cell invasion at 500 nM for 4 days by crystal violet staining based matrigel assay; type: functional; settings: time 4.0 day
[22] = test system: Hs-578T; test: Anticancer activity against human Hs-578T cells assessed as decrease in TGFbeta1-induced cell invasion at 500 nM for 4 days by crystal violet staining based matrigel assay; type: functional; settings: time 4.0 day; how it was run: as §3
[23] = test system: A549; test: Anticancer activity against human A549 cells assessed as decrease in cell migration at 500 nM for 4 days by crystal violet staining based matrigel assay; type: functional; settings: time 4.0 day

Sequence of Protein arginine N-methyltransferase 5 (Homo sapiens) (O14744 whole entry): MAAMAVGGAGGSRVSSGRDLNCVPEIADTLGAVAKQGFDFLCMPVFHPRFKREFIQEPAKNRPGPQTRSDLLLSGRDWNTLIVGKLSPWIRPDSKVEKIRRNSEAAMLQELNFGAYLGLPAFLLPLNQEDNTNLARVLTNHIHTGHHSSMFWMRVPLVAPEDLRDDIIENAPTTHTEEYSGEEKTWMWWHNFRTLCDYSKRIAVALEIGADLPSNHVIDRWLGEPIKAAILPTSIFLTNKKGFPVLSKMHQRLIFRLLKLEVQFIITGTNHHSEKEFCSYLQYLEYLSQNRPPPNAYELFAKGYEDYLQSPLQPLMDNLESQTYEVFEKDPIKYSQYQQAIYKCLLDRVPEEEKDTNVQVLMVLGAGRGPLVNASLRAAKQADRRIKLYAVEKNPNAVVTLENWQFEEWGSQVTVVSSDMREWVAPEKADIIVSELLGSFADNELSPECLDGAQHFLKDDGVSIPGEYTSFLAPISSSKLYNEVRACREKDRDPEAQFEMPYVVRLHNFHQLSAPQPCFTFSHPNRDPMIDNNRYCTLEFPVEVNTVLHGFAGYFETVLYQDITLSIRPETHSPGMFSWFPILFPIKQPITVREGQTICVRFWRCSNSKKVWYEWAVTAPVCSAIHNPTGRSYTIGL

Question: For `O=C(NC[C@H](O)CN1CCc2ccccc2C1)c1ccnc(NC2CCC2)c1`, which inhibition [1] is on record?
Answer: Active

Question: What about the inhibition [2] of the same compound?
Answer: Active

Question: What about the inhibition [3] of the same compound?
Answer: Active

Question: And the inhibition [4]?
Answer: Active

Question: And the inhibition [5]?
Answer: Active

Question: What about the inhibition [6] of the same compound?
Answer: Active

Question: And the inhibition [7]?
Answer: Active

Question: And the inhibition [8]?
Answer: Active

Question: What about the inhibition [9] of the same compound?
Answer: Active

Question: And the inhibition [10]?
Answer: Active

Question: What about the inhibition [11] of the same compound?
Answer: Active

Question: And the inhibition [12]?
Answer: Active

Question: And the inhibition [13]?
Answer: Active

Question: And the Activity [14]?
Answer: Non-Toxic

Question: What about the inhibition [15] of the same compound?
Answer: inactive

Question: What about the inhibition [16] of the same compound?
Answer: inactive

Question: What about the Activity [17] of the same compound?
Answer: Active

Question: What about the inhibition [18] of the same compound?
Answer: Active

Question: What about the inhibition [19] of the same compound?
Answer: Active

Question: And the inhibition [20]?
Answer: Active

Question: And the inhibition [21]?
Answer: Active

Question: What about the inhibition [22] of the same compound?
Answer: Active

Question: What about the inhibition [23] of the same compound?
Answer: Active
